{"source": "paper PMC4128174", "about": "(European journal of medicinal chemistry, 2014)", "key": {"[1]": {"target": "T1, Human recombinant IDE (IDEwt) (Homo sapiens, UniProt P14735)", "T1 sequence (P14735 1-1019)": "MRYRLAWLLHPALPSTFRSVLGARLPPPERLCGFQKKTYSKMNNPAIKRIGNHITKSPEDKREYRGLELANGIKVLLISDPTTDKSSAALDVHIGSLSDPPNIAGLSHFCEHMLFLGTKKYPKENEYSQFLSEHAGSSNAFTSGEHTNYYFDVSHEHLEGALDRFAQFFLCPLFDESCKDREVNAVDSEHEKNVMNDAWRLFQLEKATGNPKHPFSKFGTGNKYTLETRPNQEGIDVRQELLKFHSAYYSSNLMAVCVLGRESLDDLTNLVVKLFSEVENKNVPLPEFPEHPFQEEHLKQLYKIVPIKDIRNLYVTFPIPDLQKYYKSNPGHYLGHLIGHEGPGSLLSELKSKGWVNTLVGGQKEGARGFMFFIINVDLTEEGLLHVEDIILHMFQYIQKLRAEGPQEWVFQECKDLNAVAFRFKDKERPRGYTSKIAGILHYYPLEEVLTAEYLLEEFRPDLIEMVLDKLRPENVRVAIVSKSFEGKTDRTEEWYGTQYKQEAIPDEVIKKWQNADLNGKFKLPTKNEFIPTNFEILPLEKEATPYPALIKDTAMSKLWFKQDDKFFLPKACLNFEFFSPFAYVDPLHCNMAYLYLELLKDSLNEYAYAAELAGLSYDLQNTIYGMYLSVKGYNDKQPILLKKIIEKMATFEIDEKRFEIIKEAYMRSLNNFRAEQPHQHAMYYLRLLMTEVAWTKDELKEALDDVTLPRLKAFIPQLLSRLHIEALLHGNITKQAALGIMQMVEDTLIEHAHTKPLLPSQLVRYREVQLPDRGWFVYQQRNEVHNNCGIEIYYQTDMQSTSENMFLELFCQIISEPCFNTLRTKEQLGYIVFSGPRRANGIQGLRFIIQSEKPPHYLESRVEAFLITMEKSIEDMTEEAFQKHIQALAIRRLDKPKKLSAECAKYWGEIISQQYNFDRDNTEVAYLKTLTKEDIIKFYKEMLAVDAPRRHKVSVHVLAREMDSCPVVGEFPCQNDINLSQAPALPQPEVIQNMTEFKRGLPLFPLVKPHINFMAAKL", "type": "biochemical", "settings": "for activity on Aβ16–23 hydrolysis (in words): IDEwt"}, "IDE E341A": {"target": "T2, IDE E341A (Homo sapiens, UniProt P14735, E341A)", "T2 sequence (P14735 1-1019 E341A)": "T1 sequence (P14735 1-1019) with E341A", "experiment": "Hydrolysis of dual labelled Aβ16–23 by the E341A exosite mutant", "type": "biochemical"}, "Cell permeability": {"experiment": "Cell permeability", "type": "in vitro ADME"}, "[2]": {"experiment": "Solubility in PBS from a DMSO stock solution", "type": "physicochemical"}, "β-pancreatic cells": {"test_system": "β-pancreatic cells", "experiment": "Insulin secretion by β-pancreatic cells", "type": "cell-based"}, "Cell medium stability": {"experiment": "Cell medium stability", "type": "in vitro ADME"}, "[3]": {"experiment": "LogD7.4, PBS/octanol partition from a DMSO stock solution", "type": "physicochemical", "settings": "compared with 5"}, "hIDE": {"target": "T3, hIDE (Homo sapiens, UniProt P14735)", "T3 sequence (P14735 1-1019)": "T1 sequence (P14735 1-1019)", "experiment": "Hydrolysis of unlabelled native insulin by hIDE", "type": "biochemical", "settings": "at 100µM"}, "hepatocytes": {"test_system": "hepatocytes", "experiment": "Repression of PEPCK by insulin on hepatocytes", "type": "cell-based"}, "[4]": {"test_system": "SH-SY5Y neuroblastoma cells (APPswe, APPwt)", "experiment": "Cellular assay in the amyloid pathway", "type": "cell-based, human", "method_in_brief": "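SH-SY5Y cells stably expressing human APP751 Swedish or […], grown in DMEM/10% FCS at 37 °C, 5% CO2. Treated 24 h after seeding with vehicle or test compound (10 mM DMSO stock). Medium cleared at 1000 × g and assayed by ELISA: Aβ1–40 diluted 1:10, Aβ1–42 undiluted. Duplicates from three experiments, normalised to untreated cells. RIPA lysates immunoblotted: 12 µg Bis-Tris gel; CTFs 30 µg Tris-Tricine gel.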"}, "[5]": {"settings": "0.1 or 10 µM, 24 h and 48 h, APPswe and APPwt SY5Y"}}, "note": "Numbering of substitutions follows the chain as printed."}
{"smiles": "COC(=O)[C@H](Cc1c[nH]cn1)NC(=O)CN(CC(=O)O)C(=O)c1ccccc1", "note": "[Compound 7, (S)-2-(2-(Benzoyl-carboxymethyl-amino)-acetylamino)-3-(1H-imidazol-4-yl)-propionic acid methyl ester]", "values": [{"measurement": "activity on Aβ16–23 hydrolysis (in words)", "setting": "[1]", "value": "completely abolish activity"}]}
{"smiles": "COC(=O)[C@H](Cc1c[nH]cn1)NC(=O)CN(CC(=O)O)Cc1ccccc1", "note": "[Compound 1, (S)-2-[2-(Benzyl-carboxymethyl-amino)-acetylamino]-3-(1H-imidazol-4-yl)-propionic acid methyl ester]", "values": [{"measurement": "behaviour as inhibitor", "setting": "IDE E341A", "value": "full inhibitor"}]}
{"smiles": "COC(=O)[C@H](Cc1ccccc1)NC(=O)CN(CC(=O)O)Cc1ccccc1", "note": "[Compound 6, (S)-2-(2-(Benzyl-carboxymethyl-amino)-acetylamino)-3-phenyl-propionic acid methyl ester]", "values": [{"measurement": "activity on Aβ16–23 hydrolysis (in words)", "setting": "[1]", "value": "completely abolish activity"}]}
{"smiles": "O=C(O)CN(CCN(CC(=O)O)CC(=O)O)CC(=O)O", "note": "[EDTA, reference compound]", "values": [{"measurement": "inhibition by reference inhibitor", "setting": "[1]; at 2 mM", "value": 100, "unit": "%"}]}
{"smiles": "CNC(=O)[C@H](Cc1c[nH]cn1)NC(=O)CN(CCCc1ccccc1)CC(=O)O", "note": "[Compound 5, ((((S)-2-(1H-Imidazol-4-yl)-1-methylcarbamoyl-ethylcarbamoyl)-methyl)-(3-phenylpropyl)-amino)-acetic acid]", "values": [{"measurement": "crossing of cell membranes (in words)", "setting": "Cell permeability", "value": "does not cross easily cell membranes"}]}
{"smiles": "CNC(=O)[C@H](Cc1c[nH]cn1)NC(=O)CN(CCCc1ccccc1)CC(=O)OC", "note": "[Compound 8, ((((S)-2-(1H-Imidazol-4-yl)-1-methylcarbamoyl-ethyl-carbamoyl)-methyl)-(3-phenylpropyl)-amino)-acetic acid methyl ester]", "values": [{"measurement": "solubility (in words)", "setting": "[2]", "value": "good solubility"}, {"measurement": "level of insulin secreted by β-pancreatic cells", "setting": "β-pancreatic cells", "value": "did neither affect"}, {"measurement": "half-life", "setting": "Cell medium stability", "value": 11.3, "unit": "h"}, {"measurement": "logD7.4 (in words)", "setting": "[3]", "value": "higher"}, {"measurement": "residual activation of insulin hydrolysis", "setting": "hIDE", "value": "50 % of 5 activity"}, {"measurement": "repression of PEPCK by insulin on hepatocytes", "setting": "hepatocytes", "value": "nor modify"}, {"measurement": "effect on APP holoproteins and on CTFs", "setting": "[4]", "value": "No effect"}, {"measurement": "extracellular levels of Aβ1–40", "setting": "[4]; [5]", "value": "dose-dependent increase"}, {"measurement": "extracellular levels of Aβ1–42", "setting": "[4]; [5]", "value": "dose-dependent increase"}]}
